Sampled rows, rich in hits. Any-hit rate of the full collection: about 5%.
CSC inhib: cancer stem cell viability inhibitors, primary screen, luminescence. cancer stem cell-like cells viability. inhibition, % at 7.5 µM. actives 1.1% (n = 300,000); in the data active = inhibition above about 75%; tested in HMLE shEcad cells
UPR CHOP act: activators of apoptotic CHOP UPR arm, primary screen, cell-based, CHO-CHOP luciferase reporter, luminescence, uHTS. UPR activation; percent of tunicamycin response over DMSO baseline. activation, % at 10 µM. actives 0.34% (n = 330,000). AID 449763, 2010;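 active = at 10 µM dose, activation of 40% or more, normalized to positive control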;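 also: 100% = tunicamycin at 10 µg/mL and 0% = DMSO alone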
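Material: CHO-CHOP cells, stable luciferase reporter of PERK-eIF2a-CHOP signalling; quantity: 500 reporter cells seeded per well; buffer or medium: F12 medium containing 10% fetal bovine serum; compound: one dose, 10 µM in 0.5% DMSO; incubation: 6 h compound treatment, 37 °C; measured by: Steady-Glo luciferase luminescence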
Beta cell apopt: inhibitors of cytokine-induced beta cell apoptosis, primary screen, luminescence; INS-1E cytokine-induced death, ATP luminescence, 48 h; percent of positive-control rescue, neutral wells zero; protection from apoptosis, % (no concentration beside the values); actives 0.8% (n = 300,000);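 active = Every replicate reaches about 75%, or at least half do and their mean reaches it too, limit read from the data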;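 also: 0% = cytokine-treated negative control wells and 100% = positive control rescue; higher means more ATP so stronger rescue from cytokine killing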
XBP1 UPR activ: activators of adaptive XBP1 UPR arm, primary screen, cell-based, CHO-XBP1 luciferase reporter, luminescence, uHTS. AID 463104, 2010. IRE1-XBP1 UPR activation; percent of tunicamycin response, DMSO as zero. activation, % at 20 µM. actives 0.33% (n = 330,000);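 active = versus positive control, 20 µM dose yields 30% or more activation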;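 also: 100% = tunicamycin at 10 µg/mL and 0% = DMSO only wells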
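Test system: CHO-XBP1 luciferase reporter cells | Buffer or medium: Serum-containing F12 medium, 10% FBS | Schedule: 6 h compound exposure at 37 °C, 5% CO2 | Detection: Steady-Glo luciferase glow luminescence, 10 min after reagent addition | Read-out basis: Activation, % of tunicamycin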
T cruzi inh: inhibitors of intracellular T. cruzi growth, primary screen, luminescence, NIH3T3 host cells | T. cruzi beta-gal in NIH3T3, 90 h | inhibition, % (concentration not given with the values) | actives 1.4% (n = 300,000) | AID 1885, 2009;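 active = mean inhibition across valid replicates above about 55%, limit read from the data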;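 also: signal also drops with host cell toxicity which is not excluded here; 0% = plate median of DMSO wells and 100% = zero luminescence signal; higher percent means less beta-gal luminescence so fewer parasites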
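Assay system: NIH/3T3 host cells with β-galactosidase reporter T. cruzi; input: 5,000 host fibroblasts per well; compound: single 50 nL compound addition per well in DMSO; timing: ≥90 h infection period, 3 h prior cell attachment; measured by: GalScreen β-gal luminescence, detergent lysis, 60 min; evaluation: percent inhibition of parasite-derived β-gal signal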
Mdm2-MdmX inh: inhibitors of human Mdm2-MdmX association, primary screen, cell-based, luminescence, split luciferase, SaOS-2, uHTS; Protein Mdm4 (Homo sapiens) + E3 ubiquitin-protein ligase Mdm2 (Homo sapiens), …; SaOS-2 split-luciferase Mdm2/MdmX complementation; actives 3% (n = 330,000); inhibition, % at 8 µM;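 active = inhibition of at least 50% at 8 µM in the primary screen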
* marks the source's active call; other numbers are inactive results; . = not tested or not shown.

SMILES	CSC inhib	UPR CHOP act	Beta cell apopt	XBP1 UPR activ	T cruzi inh	Mdm2-MdmX inh
O=C(NCC1COc2ccccc2O1)c1cccc(S(=O)(=O)NCc2ccccc2)c1 (centres undefined)	19	1	105*	-3	23	19
O=Cc1ccccc1Oc1ccccc1	1	-2	-2	-2	-4	14
CCN(C(=O)c1ccc(C(C)(C)C)cc1)c1nnc(Cn2nnc3ccccc32)s1	62	14	112*	0	39	46
COc1ccc(-n2nc([N+](=O)[O-])c(=NCCc3ccccc3)n2O)cc1	16	3	12	-1	31	-40
CC1CN(S(=O)(=O)c2ccc(C(=O)NCCCn3ccnc3)cc2)CC(C)O1 (centres undefined)	67	0	113*	-2	2	-19
CCn1cc(CN2CCCC(C(=O)c3ccc(-c4ccccc4)cc3)C2)cn1 (centres undefined)	25	0	.	3	65*	35
O=C(Nn1c(-c2ccncc2)nc2ccccc2c1=O)c1ccc(Br)cc1	-7	-1	.	-4	67*	30
CN1CCC(N(C)C(=O)c2sc3cc(F)ccc3c2Cl)CC1	33	0	1	1	78*	21
Cc1ccc(C(=O)C[n+]2cccc3cc(C)ccc32)cc1	-4	1	6	-4	58*	11
Cc1ccc(NC(=O)CN(C)C(=O)Cn2ncc(Cl)c(Cl)c2=O)cc1	110*	.	-6	.	-14	.
O=[N+]([O-])c1ccc(C[n+]2cc(-c3ccc(Cl)c(Cl)c3)n3c2CCCCC3)cc1	7	-1	-5	5	20	8
Cc1nn(-c2ccccc2)c(N)c1C(c1ccc(C(C)C)cc1)c1c(C)nn(-c2ccccc2)c1N	-6	-1	97*	-2	30	26
Cc1cc(C)c2c(C)[nH]nc2n1	43	0	162*	1	-9	11
NS(=O)(=O)c1cccc(NC(=O)COC(=O)CN2C(=O)c3ccccc3C2=O)c1	.	1	-1	0	.	-19
O=C(NCCCn1ccnc1)c1ccc(-c2ccccc2)cc1	-15	5	97*	5	-19	-5
CCOc1ccc(C(=O)NNC(=O)c2cc(S(=O)(=O)N3CCOCC3)ccc2Cl)cc1	.	2	-1	2	.	-16
Cc1nc2ncnn2c(C)c1CCC(=O)N1CCOCC1	-4	0	.	0	-29	-10
FC(F)Sc1ccc(-n2cc(-c3ccccc3)[n+]3c2CCC3)cc1	.	2	20	0	-14	-12
COC(=O)c1cc(NC(=O)CC2SC(=Nc3ccccc3)N(CCc3c[nH]c4ccccc34)C2=O)cc(C(=O)OC)c1 (centres undefined)	49	8	4	2	67*	48
Cc1ccc(/C(N)=N/OC(=O)CCCc2ccccc2)cc1	-2	-1	.	-1	2	-9
COC(=O)c1cc(S(=O)(=O)N2CCOCC2)c(Cl)cc1N1CCOCC1	-9	-3	-3	-1	-12	26
CCc1nnc(NC(=O)C(NC(=O)c2ccccc2Cl)C(C)C)s1 (centres undefined)	-6	2	-6	1	-2	-15
COc1ccccc1/C=C/C(=O)OCC(=O)NCc1ccc2c(c1)OCO2	-10	3	-3	-3	.	-1
CCn1c(=NC(=O)c2ccc(S(=O)(=O)N3CCOCC3)cc2)sc2cccc(OC)c21	33	7	88*	6	46	4
CCCOc1ccc(-c2nc(N3CCN(CC)CC3)c3ccccc3n2)cc1	88*	2	7	7	34	36
CCCCNc1c(-c2ccc(SC3CCCCC3)c(OC)c2)nc2ccc(Cl)cn12	3	-1	-1	0	70*	11

Compound activity deposited in PubChem BioAssay by several laboratories.
